Assay outcomes as filed in PubChem BioAssay.
Sampled rows, rich in hits. Any-hit rate of the full collection: about 27%.
HIV Rev-RRE inh = disrupts HIV-1 Rev binding to RRE RNA | P05866 | 97,000 tested, 0.79% active | Rev peptide-RRE RNA binding, FRET | inhibition, % at 8 µM;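 active = inhibition above the screen-wide mean plus 3 SD, cut at about 35% in these data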
Target sequence (P05866 whole entry, looked up): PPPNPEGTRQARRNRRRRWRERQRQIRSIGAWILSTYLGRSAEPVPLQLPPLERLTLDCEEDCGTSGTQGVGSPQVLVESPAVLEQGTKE
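Test system: labelled RRE RNA duplex and labelled Rev peptide. Times: 5 min compound–RNA preincubation, then 15 min with peptide, 25 °C. Doses: single-dose 8 µM. Measured by: FRET, excitation 480 nm, emission 540 nm donor and 671 nm acceptor. Measure: % inhibition of FRET ratio versus controls.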
CYP2C9 inhib = inhibitors of human CYP2C9. P11712. CYP2C9 Supersomes, luciferin-H conversion, luminescence. inhibition, % at 5 µM. 96,000 tested, 20% active. AID 777;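 active = blocking of liver enzyme CYP2C9 beyond about 50% at 5 µM, limit read from the data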
CYP2C9 act = activators of human CYP2C9; P11712; activation factor at 5 µM; 96,000 tested, 1.4% active; AID 1024; recombinant CYP2C9, luciferin-H conversion, luminescence; active compounds read high; factor 1 = untreated enzyme, 0 = blocked;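 active = activation factor of 2 or more for CYP2C9 at a 5 µM dose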
CYP2C19 inhib = blocks human cytochrome P450 2C19; CYP2C19 Supersomes, luciferin-H EGE luminescence, 30 min; inhibition, % at 5 µM; AID 778; 96,000 tested, 21% active; P33261;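 active = CYP2C19 inhibition above a set limit at 5 µM in the primary screen, cut at about 50% in these data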
Target sequence (P33261 whole entry, looked up): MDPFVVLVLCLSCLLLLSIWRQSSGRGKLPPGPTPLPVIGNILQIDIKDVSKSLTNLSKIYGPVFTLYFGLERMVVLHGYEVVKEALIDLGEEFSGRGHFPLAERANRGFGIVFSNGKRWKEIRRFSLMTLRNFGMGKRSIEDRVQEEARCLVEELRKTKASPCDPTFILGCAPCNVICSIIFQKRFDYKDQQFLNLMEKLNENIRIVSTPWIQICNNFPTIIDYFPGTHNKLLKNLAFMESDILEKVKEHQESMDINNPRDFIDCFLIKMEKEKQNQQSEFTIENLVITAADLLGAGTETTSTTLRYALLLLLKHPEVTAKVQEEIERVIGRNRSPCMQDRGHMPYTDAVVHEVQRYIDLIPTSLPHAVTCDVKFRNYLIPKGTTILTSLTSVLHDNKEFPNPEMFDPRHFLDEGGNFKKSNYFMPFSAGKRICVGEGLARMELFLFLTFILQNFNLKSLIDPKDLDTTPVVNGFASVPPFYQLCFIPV
Cav3 T inh = blocks human Cav3.2 T-type calcium channel; O95180; Cav3.2-expressing cells, Fluo-4 calcium fluorescence FDSS; active compounds read low; B-score at 10 µM; 100,000 tested, 4% active; AID 449739;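 active = single-dose well whose peak fluorescence ratio is a statistical outlier from its plate by either plate-standardised score or position-corrected B-score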
CYP2C19 act = increases human CYP2C19 enzyme activity | recombinant CYP2C19, luciferin-H EGE luminescence; active compounds read high; 0 = fully inhibited enzyme, 1 = untreated enzyme | 96,000 tested, under 10 active | activation factor at 5 µM | AID 1025 | P33261;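 active = activation factor of at least 2 at 5 µM in the primary screen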
Of the large screens only hits and unclear results are named; the others gave an inactive call.

CCOc1ccc(C2/C(=C(\O)c3ccc(OC)c(OC)c3)C(=O)C(=O)N2c2cc(C)on2)cc1OC (configuration not stated)	none (no result: HIV Rev-RRE inh)
N#C/C(Cn1c[n+](NC(=O)Nc2ccccc2)cn1)=N/O	none
O=C(NCc1ccco1)c1ccc2c(=O)n(CCC3=CCCCC3)c(=O)[nH]c2c1	none
Cc1ccc(C(=O)N/C(=C\c2cn(-c3ccccc3)nc2-c2ccccc2)C(=O)N2CCOCC2)cc1	none
COc1cccc(C2C3=C(CC(C)(C)CC3=O)OC(N)=C2[N+](=O)[O-])c1 (configuration not stated)	none
CCOC(=O)C1CCN(C(=O)CN(c2ccc(OC)cc2)S(=O)(=O)c2c(C)noc2C)CC1	none
O=C(CN1CCOCC1)Nc1ccccc1Cl	none
O=[N+]([O-])c1ccc(-n2nncc2-c2ccc(Cl)cc2)cc1	CYP2C9 inhib 53.5, CYP2C19 inhib 90.1
CC(C)C(=O)Nc1ccnc(-c2cccnc2)n1	CYP2C19 inhib 76
O=c1[nH]c2cc3c(cc2cc1CN(Cc1cccs1)Cc1nnnn1Cc1ccco1)OCCO3	none
C=CCOC(=O)C1=C(C)NC(SCC(=O)OCC)=C(C#N)C1c1ccc(O)c(OC)c1 (configuration not stated)	CYP2C9 inhib 100, CYP2C19 inhib 99
CC(C)C(=O)NCCc1nc2ccccc2n1CCCOc1ccc(Cl)cc1	CYP2C9 inhib 77, CYP2C19 inhib 77, Cav3 T inh -5.6
CCOC(=O)c1c(-c2cccs2)csc1NC(C)=O	none (no result: CYP2C9 inhib, CYP2C9 act, CYP2C19 inhib, CYP2C19 act)
COc1cc(C[C@@H](CO)[C@H](CO)Cc2ccc(O)c(OC)c2)ccc1O	none (no result: HIV Rev-RRE inh, CYP2C9 inhib, CYP2C9 act, CYP2C19 inhib, CYP2C19 act)
Cc1cc(C(=O)CSc2ccc(Cl)cc2)cc(C)c1OC(=S)N(C)C	CYP2C9 inhib 67.2
COc1ccc(C(CNC(=O)C2CC(=O)N(Cc3ccc(C)cc3)C2)N(C)C)cc1 (configuration not stated)	none
N#Cc1cccc2cnccc12	none (no result: HIV Rev-RRE inh)
COC(=O)c1cccc(NC(=O)Cn2cnc3c2c(=O)n(C)c(=O)n3C)c1	CYP2C9 inhib 61 (no result: HIV Rev-RRE inh)
CCC(C)(C)n1nnnc1C(c1ccc(O)c(OC)c1)N1CCN(c2nc3ccccc3s2)CC1 (configuration not stated)	CYP2C9 inhib 77.3 (no result: HIV Rev-RRE inh)
Cc1ccc(NCc2nnc(SCC(=O)c3ccccc3)n2Cc2ccco2)c(C)c1	CYP2C9 inhib 81, CYP2C19 inhib 84
Cc1sc2ncnc(Nc3ccccc3)c2c1C	CYP2C19 inhib 50
COc1cccc(NC(=O)C(NCC2CCCCC2)c2ccccc2)c1 (configuration not stated)	CYP2C9 inhib 77, CYP2C19 inhib 79
O=S1(=O)N=C(N2CCN(Cc3ccccc3)CC2)c2ccccc21	none
O=C(CSc1nc2ccccc2c(=O)[nH]1)c1cccs1	CYP2C9 inhib 66
CNC(=O)c1nc(C)c(C2(C)CC(c3cccc([N+](=O)[O-])c3)=NO2)s1 (configuration not stated)	none (no result: HIV Rev-RRE inh, CYP2C9 inhib, CYP2C9 act, CYP2C19 inhib, CYP2C19 act)
Cc1cc(N(C)C)c(C#N)c(NCc2ccccc2)n1	none
O=C(CSc1nnc(Cc2ccccc2)o1)NC1CCCCC1	CYP2C19 inhib 52.3
COc1ccc(-c2noc(C3CCCN(C(=O)c4cccs4)C3)n2)cc1 (configuration not stated)	CYP2C9 inhib 89.0, CYP2C19 inhib 85.1
Cn1cc(CC(=O)N2CCN(c3ccccc3F)CC2)c2ccccc21	CYP2C19 inhib 100
CC(C)CCC(C)N=Cc1c(O)n(Cc2ccccc2)c(=O)c2ccccc12 (configuration not stated)	CYP2C9 inhib 86
COc1ccc(OC)c(Nc2cc(-c3ccccc3)nc(N)n2)c1	CYP2C9 inhib 79, CYP2C19 inhib 80, Cav3 T inh -4.5
Cc1cc(C)nc(-n2nc(C)c3c(C(F)(F)F)cc(=O)[nH]c32)n1	CYP2C9 inhib 65
CC1=CC(C)(C)N(C(=O)CSc2nnc(N)s2)c2c(C)cc(C)cc21	CYP2C9 inhib 50, CYP2C19 inhib 60
C=C1CCN([C@@H](CC(C)C)C(=O)Nc2ccc(OC)cc2)S(=O)(=O)c2ccccc21	none (no result: HIV Rev-RRE inh, CYP2C9 inhib, CYP2C9 act, CYP2C19 inhib, CYP2C19 act)
O=C(NC1CCCCCC1)C1CCN(C(=O)Cc2ccccc2)CC1	none
CCOC(=O)NC(CC(=O)O)c1ccc(OC)cc1 (configuration not stated)	none
CCOC(=O)c1c(C)[nH]c(C(C)=O)c1C	CYP2C9 inhib 56.1, CYP2C19 inhib 50.8
CCCN(CCC)CCNc1c(N2CCN(C(=O)OCC)CC2)c(=O)c1=O	none
CCOc1cc(CNc2ccccc2SC)ccc1O	CYP2C19 inhib 67
CCOC(=O)CNc1nc(C#N)nc(N2CCOCC2)n1	none
O=C(OCCN=C1NS(=O)(=O)c2ccccc21)c1cccnc1	none
O=C(NCc1ccccc1)c1ccc(S(=O)(=O)N2CCCC2)cc1	none
O=C(CN1CCN(S(=O)(=O)c2ccccc2)CC1)NC(=O)NC1CCCCC1	CYP2C9 inhib 74, CYP2C19 inhib 55
CCOC(=O)c1c(C)[nH]c(C(=O)COC(=O)CSC)c1C	CYP2C9 inhib 56.5
CCn1c(SC)nnc1-c1sc2cc(Cl)ccc2c1Cl	none
COc1ccc(N(CC(=O)Nc2ccc(C)cn2)S(=O)(=O)c2c(C)noc2C)cc1	CYP2C9 inhib 70, CYP2C19 inhib 73
COc1cccc(NC(=O)C(NCCC(C)C)c2ccccc2)c1 (configuration not stated)	Cav3 T inh -6.2
CCC1CCCCN1S(=O)(=O)c1ccc2c(c1)CCN2C(=O)C1CCC1 (configuration not stated)	CYP2C9 inhib 51.8
CN1CCN(C(=O)c2cc3c(C(F)(F)F)nn(C)c3s2)CC1	none
COc1ccc2c(c1)CCc1c(C(=O)NC3CCCCC3)noc1-2	none (no result: HIV Rev-RRE inh)
CCc1nnc(NC(=O)CSc2nc3c(c(=O)n2CC)SC(C)C3)s1 (configuration not stated)	none (no result: HIV Rev-RRE inh)
Cc1cc(C(=O)OCCN2C(=O)c3ccccc3C2=O)c2ccccc2n1	CYP2C9 inhib 75, CYP2C19 inhib 68
CCC(C)[C@H](Nc1nc(-c2ccccc2)nc2c1oc1ccccc12)C(=O)O (some centres not stated)	none
O=C(N1CCCC1)n1c(Cc2ccccc2)nc2ccccc21	none
CCOC(=O)C1CCCN(c2nc3ccccc3nc2C(C#N)C(=O)OCC)C1 (configuration not stated)	CYP2C9 inhib 96, CYP2C19 inhib 93 (no result: HIV Rev-RRE inh)
Cc1ccc(C)c(SCc2noc(C(=O)NCC3CCCO3)c2C(=O)O)c1 (configuration not stated)	none
CCN(CC)S(=O)(=O)c1ccc(OC(C)C)nc1	CYP2C19 inhib 79
COc1ccc(N2C(=O)CN=C2Nc2nc(C)cc(C)n2)cc1	none
